Data as given in ChEMBL document CHEMBL1157101, “A series of alpha-heterocyclic carboxaldehyde thiosemicarbazones inhibit topoisomerase IIalpha catalytic activity” (J Med Chem, 2010).
Calls of active or inactive are those of the source. The calls are words filed in the database; no cut-off is given here.

Legend:
SGC-7901 = assay: Antiproliferative activity against human SGC7901 cells after 72 hrs by sulforhodamine B assay; assay type: functional, cell-based; conditions: SGC-7901, 72 h
In short: (§1)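 Cells seeded and exposed in triplicate to graded compound concentrations for 72 h. Suspension cells read by MTT conversion to coloured product; adherent cells read by sulforhodamine B. IC50 (50% growth inhibition versus untreated control) derived by the Logit method.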

[1] = target: T1, DNA topoisomerase 2-alpha (Homo sapiens, UniProt P11388); assay: Inhibition of human topoisomerase 2 alpha-mediated decatenation of kDNA at 100 uM after 15 mins
T1 sequence (P11388 whole entry): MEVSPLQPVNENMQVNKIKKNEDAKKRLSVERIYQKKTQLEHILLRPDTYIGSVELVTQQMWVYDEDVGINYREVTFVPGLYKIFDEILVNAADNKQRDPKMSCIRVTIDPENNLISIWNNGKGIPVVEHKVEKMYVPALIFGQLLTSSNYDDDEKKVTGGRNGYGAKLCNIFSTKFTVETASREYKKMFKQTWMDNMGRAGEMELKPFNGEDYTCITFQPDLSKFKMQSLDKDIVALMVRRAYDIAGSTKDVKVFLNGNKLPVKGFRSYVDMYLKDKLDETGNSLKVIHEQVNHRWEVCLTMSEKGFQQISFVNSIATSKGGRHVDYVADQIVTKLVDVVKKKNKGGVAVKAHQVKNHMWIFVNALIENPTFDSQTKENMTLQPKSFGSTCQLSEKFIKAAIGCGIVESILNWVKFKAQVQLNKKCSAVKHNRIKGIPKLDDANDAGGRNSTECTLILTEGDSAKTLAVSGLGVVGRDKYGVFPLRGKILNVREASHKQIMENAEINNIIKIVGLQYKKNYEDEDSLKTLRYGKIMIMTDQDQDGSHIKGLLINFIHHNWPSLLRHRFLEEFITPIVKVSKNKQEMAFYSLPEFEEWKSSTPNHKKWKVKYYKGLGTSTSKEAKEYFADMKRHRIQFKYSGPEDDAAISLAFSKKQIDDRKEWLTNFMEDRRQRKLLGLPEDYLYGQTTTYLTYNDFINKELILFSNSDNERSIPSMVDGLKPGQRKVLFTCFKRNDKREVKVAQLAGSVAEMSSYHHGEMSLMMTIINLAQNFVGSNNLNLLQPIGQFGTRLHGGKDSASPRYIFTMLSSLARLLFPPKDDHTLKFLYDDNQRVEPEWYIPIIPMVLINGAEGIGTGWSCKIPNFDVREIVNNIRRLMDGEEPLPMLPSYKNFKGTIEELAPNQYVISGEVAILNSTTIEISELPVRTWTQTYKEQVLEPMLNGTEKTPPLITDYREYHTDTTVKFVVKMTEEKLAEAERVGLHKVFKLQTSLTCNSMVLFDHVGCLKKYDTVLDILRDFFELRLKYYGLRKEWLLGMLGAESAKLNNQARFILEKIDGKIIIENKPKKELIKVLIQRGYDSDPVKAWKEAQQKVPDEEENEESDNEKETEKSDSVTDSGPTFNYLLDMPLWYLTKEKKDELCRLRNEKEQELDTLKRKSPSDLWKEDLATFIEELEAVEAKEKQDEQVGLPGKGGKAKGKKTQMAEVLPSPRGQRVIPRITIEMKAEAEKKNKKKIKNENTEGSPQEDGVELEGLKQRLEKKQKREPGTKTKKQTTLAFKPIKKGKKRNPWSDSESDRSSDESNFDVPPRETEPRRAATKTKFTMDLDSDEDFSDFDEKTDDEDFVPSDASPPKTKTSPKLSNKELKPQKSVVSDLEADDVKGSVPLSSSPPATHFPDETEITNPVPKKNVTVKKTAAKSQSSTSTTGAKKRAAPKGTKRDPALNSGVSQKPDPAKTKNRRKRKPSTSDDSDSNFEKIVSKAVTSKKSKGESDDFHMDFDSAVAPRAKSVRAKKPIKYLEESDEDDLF

MDA-MB-435 = assay: Antiproliferative activity against human MDA-MB-435 cells after 72 hrs by sulforhodamine B assay; assay type: functional, cell-based; conditions: MDA-MB-435, 72 h; in short: as §1
NCI-H23 = assay: Antiproliferative activity against human NCI-H23 cells after 72 hrs by sulforhodamine B assay; assay type: functional, cell-based; conditions: NCI-H23, 72 h; in short: as §1
Bel-7402 = assay: Antiproliferative activity against human Bel7402 cells after 72 hrs by sulforhodamine B assay; assay type: functional, cell-based; conditions: Bel-7402, 72 h; in short: as §1
SMMC-7721 = assay: Antiproliferative activity against human SMMC7721 cells after 72 hrs by sulforhodamine B assay; assay type: functional, cell-based; conditions: SMMC-7721, 72 h; in short: as §1
U-937 = assay: Antiproliferative activity against human U937 cells after 72 hrs by sulforhodamine B assay; assay type: functional, cell-based; conditions: U-937, 72 h; in short: as §1
A-375 = assay: Antiproliferative activity against human A375 cells after 72 hrs by sulforhodamine B assay; assay type: functional, cell-based; conditions: A-375, 72 h; in short: as §1
CCRF S-180 = assay: Antitumor activity against mouse S180 cells transplanted in Kunming mouse assessed as inhibition of tumor growth at 12.5 mg/kg/day, ip for 7 days; assay type: functional; conditions: CCRF S-180, ip, 168 h, route intraperitoneal
In short: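 Female Kunming mice, 7 weeks old, 18-22 g, inoculated sc in the right armpit with S-180 sarcoma. Dosing began the next day, ip daily for 7 days; normal saline given iv as control. Tumours excised and weighed after treatment. Inhibitory rate (%) = (mean control tumour weight − mean treated tumour weight)/mean control tumour weight × 100.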

Mus musculus [2] = assay: Toxicity in Kunming mouse bearing mouse S180 cells assessed as change in body weight at 50 mg/kg/day, ip for 7 days (reference value: 17.9 g); assay type: organism-based, CCRF S-180; parameters: route intraperitoneal; conditions: in vivo, 168 h
In short: (§2)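 Female Kunming mice, 7 weeks old and 18-22 g, were inoculated sc in the right armpit with S-180 sarcoma. From the next day they received ip injections at the stated daily dose for 7 days, alongside a normal-saline control group. Body weight was recorded at the start and at the end of treatment.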

Mus musculus [3] = assay: Toxicity in Kunming mouse bearing mouse S180 cells assessed as change in body weight at 12.5 mg/kg/day, ip for 7 days (reference value: 17.9 g); assay type: organism-based, CCRF S-180; parameters: route intraperitoneal; conditions: in vivo, 168 h; in short: as §2
HT-29 [4] = assay: Cell cycle arrest in nocodazole pretreated human HT-29 cells assessed as accumulation at M phase at 1 uM after 24 hrs; assay type: functional, cell-based
In short: (§3)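 HT-29 cells stained with propidium iodide; cell-cycle distribution determined by flow cytometry.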

HT-29 [5] = assay: Cytotoxicity against human HT-29 cells after 72 hrs in presence of FeSO4; assay type: functional, cell-based
[6] = target: T1, DNA topoisomerase 2-alpha; assay: Inhibition of human topoisomerase 2alpha-mediated relaxation of pBR322 at 25 uM
[7] = target: T1, DNA topoisomerase 2-alpha; assay: Inhibition of human topoisomerase 2alpha-mediated decatenation of kDNA at 25 uM
[8] = target: T2, DNA topoisomerase 1 (Homo sapiens) (UniProt P11387); assay: Inhibition of human topoisomerase 1-mediated relaxation of pBR322 at 100 uM
T2 sequence (whole entry): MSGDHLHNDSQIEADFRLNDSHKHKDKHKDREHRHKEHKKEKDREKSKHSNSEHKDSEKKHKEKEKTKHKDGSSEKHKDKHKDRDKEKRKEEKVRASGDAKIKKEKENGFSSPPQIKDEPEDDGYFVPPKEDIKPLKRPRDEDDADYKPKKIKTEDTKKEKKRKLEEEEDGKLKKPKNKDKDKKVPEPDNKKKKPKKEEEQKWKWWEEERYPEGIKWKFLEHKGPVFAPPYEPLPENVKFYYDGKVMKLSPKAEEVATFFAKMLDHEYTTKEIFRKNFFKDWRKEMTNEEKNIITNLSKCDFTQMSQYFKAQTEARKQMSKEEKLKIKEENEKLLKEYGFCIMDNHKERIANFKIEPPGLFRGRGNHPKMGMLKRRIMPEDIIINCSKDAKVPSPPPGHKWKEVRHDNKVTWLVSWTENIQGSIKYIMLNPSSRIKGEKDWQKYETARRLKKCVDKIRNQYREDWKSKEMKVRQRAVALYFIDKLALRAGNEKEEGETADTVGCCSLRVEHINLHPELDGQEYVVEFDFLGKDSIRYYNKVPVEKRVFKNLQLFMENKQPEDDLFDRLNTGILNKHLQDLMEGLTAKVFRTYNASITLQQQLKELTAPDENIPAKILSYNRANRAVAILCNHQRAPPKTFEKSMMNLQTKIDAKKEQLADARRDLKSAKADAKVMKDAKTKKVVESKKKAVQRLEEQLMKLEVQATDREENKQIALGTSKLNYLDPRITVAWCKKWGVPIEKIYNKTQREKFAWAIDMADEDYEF

[9] = target: T1, DNA topoisomerase 2-alpha; assay: Inhibition of topoisomerase-2 alpha in human HL60/MX2 cells assessed as antagonization of etoposide-mediated enzyme-DNA cleavage complex at 100 uM; assay type: cell-based
[10] = target: T1, DNA topoisomerase 2-alpha; assay: Inhibition of topoisomerase-2 alpha in human HT-29 cells assessed as reversal of etoposide-mediated DNA double strand break after 1 hr measured as phosphorylated histone2A level by immunostaining; assay type: cell-based
[11] = target: T1, DNA topoisomerase 2-alpha; assay: Inhibition of topoisomerase 2-mediated displacement of ethidium bromide from DNA assessed as decrease in fluorescence
[12] = target: T1, DNA topoisomerase 2-alpha; assay: Inhibition of human topoisomerase 2alpha ATPase domain assessed as ATP hydrolysis
In short: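 NADH-coupled ATPase assay at 37 °C in 100 μL. Contains 2 μg Topo IIα ATPase domain (or 18 nM Topo IIα), 0.2 μg pBR322, 1 mM ATP, 2 mM PEP, 0.16 mM NADH, 5 U pyruvate kinase and 8 U lactate dehydrogenase.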

[13] = target: T1, DNA topoisomerase 2-alpha; assay: Inhibition of topoisomerase-2 alpha in human HT-29 cells assessed as reversal of etoposide-mediated DNA double strand break measured as phosphorylated histone2A level at 100 uM by immunostaining; assay type: cell-based
Nucleic Acid = assay: Inhibition of Fenton's reaction mediated DNA strand break in Escherichia coli pBR322 by gel electrophoresis; assay type: nucleic-acid assay
In short: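 pBR322 (0.2 μg) incubated 30 min at room temperature in 13 mM Hepes pH 7.2 with 1 mM H2O2 and 10 μM FeSO4 plus compound. Run on 1% agarose containing 0.1 μg/mL ethidium bromide at 90 V for 60 min. Bands quantified; % supercoiled = 1.4SC/(L+OC+1.4SC)×100.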

HT-29 [14] = assay: Cell cycle arrest in human HT-29 cells pretreated with aphidicolin for 1 hr assessed as accumulation at G1/S phase after 24 hrs by flow cytometry in presence of nocdazole; assay type: functional, cell-based; in short: as §3
[15] = target: T2, DNA topoisomerase 1 (Homo sapiens); assay: Inhibition of human topoisomerase 1-mediated relaxation of pBR322 up to 125 uM
[16] = target: T1, DNA topoisomerase 2-alpha; assay: Inhibition of topoisomerase 2alpha assessed as antagonization of etoposide-mediated prestrand passage DNA cleavage in absence of ATP

CN(C)C(=S)N/N=C/c1ccc2ccccc2n1
IC50 (SGC-7901): 30 nM | inhibition (active/not active) [1]: Active | IC50 (MDA-MB-435): 370 nM | IC50 (NCI-H23): 80 nM | IC50 (Bel-7402): 180 nM | IC50 (SMMC-7721): 240 nM | IC50 (U-937): 30 nM | IC50 (A-375): 20 nM | inhibition in vivo at 12.5 mg/kg/day (CCRF S-180): 17.6% | Activity (Mus musculus [2]): 20 g | Activity (Mus musculus [3]): 29 g | Activity (HT-29 [4]): Active | inhibition (HT-29 [5]): Active | inhibition [6]: inactive | inhibition [7]: Active | inhibition [8]: Active | inhibition [9]: Active | inhibition [10]: Dose-dependent effect | inhibition [11]: inactive | inhibition [12]: Dose-dependent effect | inhibition [13]: Active | inhibition (Nucleic Acid): Dose-dependent effect | Activity (HT-29 [14]): inactive | inhibition [15]: inactive | inhibition [16]: inactive
